According to ChEMBL document CHEMBL1146634, “Sulphonamide-based small molecule VLA-4 antagonists” (Bioorg Med Chem Lett, 2003):

Legend:
[1] = molecular target: T1, Integrin alpha-4/beta-1 (Homo sapiens, UniProt P05556+P13612); assay: Inhibition of CS-1 fragment binding to Very late antigen 4 (VLA-4) expressed in Ramos cells; format: cell-based
[2] = molecular target: T1, Integrin alpha-4/beta-1; assay: Inhibition of CS-1 fragment binding to Very late antigen 4 expressed in Ramos cells in 10% fetal bovine serum(FBS); format: cell-based
[3] = Half-life period in cynomolgus monkey; format: ADME; details: cercopithecidae, in vivo
[4] = Oral bioavailability in cynomolgus monkey; format: ADME, organism-based, Macaca fascicularis; details: in vivo
[5] = Cmax in cynomolgus monkey by iv administration; format: ADME, organism-based; parameters: route intravenous; details: cercopithecidae, in vivo
[6] = Cmax in cynomolgus monkey by po administration; format: ADME, organism-based; parameters: route oral; details: cercopithecidae, in vivo
[7] = Pharmacokinetic property(Vdss) in cynomolgus monkey; format: ADME, organism-based; details: cercopithecidae, in vivo; read-out: Vdss
[8] = Plasma clearance in cynomolgus monkey; format: ADME, organism-based; details: cercopithecidae
[9] = test system: Mus musculus; assay: Inhibition of eosinophil infiltration in the murine asthma model tested in vivo at a dose of 10 mg/kg (intravenous); format: functional; details: route intranasal, in the assay text read “intranasal” for “intravenous”
Procedure, shortened: (§1)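 Mice were ovalbumin-sensitized and challenged. Twenty-four hours after the final OVA challenge, they were exsanguinated and the right lung lavaged (0.4 mL saline ×3). Total BAL cells were counted, then the pelleted cells were smeared, stained with Discombe's fluid (eosin/acetone) and counterstained with 0.07% methylene blue for eosinophil counts. Inhibition is expressed relative to OVA-challenged animals.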

[10] = test system: Mus musculus; assay: Inhibition of eosinophil infiltration in the murine asthma model tested in vivo at a dose of 5 mg/kg (intravenous); format: functional; procedure, shortened: as §1
[11] = test system: Mus musculus; assay: Inhibition of eosinophil infiltration in the murine asthma model tested in vivo by po administration at a dose of 10 mg/kg (peroral); format: functional; procedure, shortened: as §1
[12] = test system: Mus musculus; assay: Inhibition of eosinophil infiltration in the murine asthma model tested in vivo by po administration at a dose of 25 mg/kg (peroral); format: functional; procedure, shortened: as §1
[13] = test system: Mus musculus; assay: Reduction in eosinophil count in murine asthma model tested in vivo by at a dose of 10 mg/kg (intravenous); format: functional; procedure, shortened: as §1
[14] = test system: Mus musculus; assay: Reduction in eosinophil count in murine asthma model tested in vivo by po administration at a dose of 10 mg/kg (peroral); format: functional; procedure, shortened: as §1
[15] = test system: Mus musculus; assay: Reduction in eosinophil count in murine asthma model tested in vivo by po administration at a dose of 25 mg/kg (peroral); format: functional; procedure, shortened: as §1
[16] = test system: Mus musculus; assay: Eosinophil count in murine asthma model tested in vivo at a dose of 5 mg/kg (intravenous)

T1 sequence (P05556 whole entry, the tested form may be a part): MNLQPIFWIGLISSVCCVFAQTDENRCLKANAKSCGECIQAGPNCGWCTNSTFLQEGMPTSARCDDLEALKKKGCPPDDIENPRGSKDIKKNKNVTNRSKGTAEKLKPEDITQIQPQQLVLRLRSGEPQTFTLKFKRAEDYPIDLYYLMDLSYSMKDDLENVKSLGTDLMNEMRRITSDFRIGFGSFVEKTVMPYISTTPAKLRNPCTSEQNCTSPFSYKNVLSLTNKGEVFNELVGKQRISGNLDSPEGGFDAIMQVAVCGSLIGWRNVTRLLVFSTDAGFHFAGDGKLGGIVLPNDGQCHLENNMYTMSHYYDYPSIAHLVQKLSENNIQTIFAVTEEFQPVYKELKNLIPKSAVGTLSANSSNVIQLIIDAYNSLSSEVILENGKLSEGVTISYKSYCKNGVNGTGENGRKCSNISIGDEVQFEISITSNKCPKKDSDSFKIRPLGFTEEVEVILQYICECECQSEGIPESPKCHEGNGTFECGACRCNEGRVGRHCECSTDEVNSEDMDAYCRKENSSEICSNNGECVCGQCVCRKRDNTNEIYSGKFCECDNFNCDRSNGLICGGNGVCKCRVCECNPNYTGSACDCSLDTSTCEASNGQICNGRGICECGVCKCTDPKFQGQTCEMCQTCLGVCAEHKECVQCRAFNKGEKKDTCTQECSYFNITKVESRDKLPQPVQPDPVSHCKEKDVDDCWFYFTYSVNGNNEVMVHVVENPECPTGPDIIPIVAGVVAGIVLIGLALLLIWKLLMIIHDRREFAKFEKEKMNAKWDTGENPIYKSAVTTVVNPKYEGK
T1 sequence (P13612 whole entry, the tested form may be a part): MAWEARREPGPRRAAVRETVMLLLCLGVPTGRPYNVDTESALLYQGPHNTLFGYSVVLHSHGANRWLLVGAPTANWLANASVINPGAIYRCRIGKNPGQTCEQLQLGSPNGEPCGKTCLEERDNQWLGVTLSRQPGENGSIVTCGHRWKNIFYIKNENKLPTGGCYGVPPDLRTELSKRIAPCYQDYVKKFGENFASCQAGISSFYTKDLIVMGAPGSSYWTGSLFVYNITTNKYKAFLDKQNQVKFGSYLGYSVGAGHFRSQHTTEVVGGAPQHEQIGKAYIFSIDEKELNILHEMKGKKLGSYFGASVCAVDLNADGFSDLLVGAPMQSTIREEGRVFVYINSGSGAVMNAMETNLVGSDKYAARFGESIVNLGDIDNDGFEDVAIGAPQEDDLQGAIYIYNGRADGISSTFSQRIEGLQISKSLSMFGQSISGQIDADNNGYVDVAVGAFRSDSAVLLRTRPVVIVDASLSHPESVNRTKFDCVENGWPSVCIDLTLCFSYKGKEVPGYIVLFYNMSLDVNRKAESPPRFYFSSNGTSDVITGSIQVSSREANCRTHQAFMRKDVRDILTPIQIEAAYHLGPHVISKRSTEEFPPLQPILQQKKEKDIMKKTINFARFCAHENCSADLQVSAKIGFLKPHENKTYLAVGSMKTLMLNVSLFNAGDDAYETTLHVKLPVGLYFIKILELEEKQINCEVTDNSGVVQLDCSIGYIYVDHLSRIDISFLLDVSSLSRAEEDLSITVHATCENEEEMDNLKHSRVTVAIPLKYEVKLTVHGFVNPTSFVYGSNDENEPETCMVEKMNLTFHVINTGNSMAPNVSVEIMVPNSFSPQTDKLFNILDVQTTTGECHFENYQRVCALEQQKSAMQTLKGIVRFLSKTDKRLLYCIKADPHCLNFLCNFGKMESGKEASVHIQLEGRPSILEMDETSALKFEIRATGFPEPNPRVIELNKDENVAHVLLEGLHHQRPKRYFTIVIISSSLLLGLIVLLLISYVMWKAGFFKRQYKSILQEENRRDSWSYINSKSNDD

Row | IC50 [1] | IC50 [2] | Structure (SMILES) | also measured
1 | 180 nM | – | O=C(O)CC[C@H](NS(=O)(=O)c1ccc2ccccc2c1)C(=O)N[C@@H](Cc1ccccc1)C(=O)O | –
2 | 2 nM | – | O=C(O)CC[C@H](NS(=O)(=O)c1ccc2ccccc2c1)C(=O)N[C@@H](Cc1ccc(OCc2c(Cl)cccc2Cl)cc1)C(=O)O | –
3 | 1 nM | – | CN([C@@H](CCC(=O)O)C(=O)N[C@@H](Cc1ccc(OCc2c(Cl)cccc2Cl)cc1)C(=O)O)S(=O)(=O)c1ccc2ccccc2c1 | –
4 | 0.8 nM | 10 nM | O=C(O)CN(CC(=O)N[C@@H](Cc1ccc(OCc2c(Cl)cccc2Cl)cc1)C(=O)O)S(=O)(=O)c1cccs1 | –
5 | 0.7 nM | 10 nM | O=C(O)CN(CC(=O)N[C@@H](Cc1ccc(OCc2c(Cl)cccc2Cl)cc1)C(=O)O)S(=O)(=O)c1ccc(F)cc1 | –
6 | 1.5 nM | 10 nM | O=C(O)CN(CC(=O)N[C@@H](Cc1ccc(OCc2c(Cl)cccc2Cl)cc1)C(=O)O)S(=O)(=O)c1ccccn1 | –
7 | 2 nM | – | CN([C@@H](CC(=O)O)C(=O)N[C@@H](Cc1ccc(OCc2c(Cl)cccc2Cl)cc1)C(=O)O)S(=O)(=O)c1ccccc1 | –
8 | 0.6 nM | 8 nM | O=C(O)CN(CC(=O)N[C@@H](Cc1ccc(OCc2c(Cl)cccc2Cl)cc1)C(=O)O)S(=O)(=O)c1ccccc1 | half-life [3]: 6.6 min; bioavailability [4]: 26.9%; Cmax [5]: 528 ng/mL; Cmax [6]: 101 ng/mL; Vd [7]: 0.303 L/kg; clearance [8]: 58.8 mL/min/kg; EOS inhibition [9]: 50%; EOS inhibition [10]: 28%; EOS inhibition [11]: 69%; EOS inhibition [12]: 75%; EOS count [13]: 4.36 10^5 cells; EOS count [14]: 2.67 10^5 cells; EOS count [15]: 2.16 10^5 cells; EOS count [16]: 6.26 10^5 cells
9 | 0.1 nM | 2 nM | CN([C@@H](CCC(=O)O)C(=O)N[C@@H](Cc1ccc(OCc2c(Cl)cccc2Cl)cc1)C(=O)O)S(=O)(=O)c1ccccc1 | –
